# The source made the active and inactive calls.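 The calls were made as follows, unless noted: active = viability at or below 30% in both replicate assays; inconclusive = viability at or below 30% in just one of the two assays; inactive = the rest.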
# Columns and labels:
# [1] = Her2 expression decrease, cell viability multiplex – SKBR3 breast tumor cells, AlphaScreen, ATP viability, primary screen (AID 461;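 active = Her2 level under about 52% in both replicate screens, with viability over 70% of control, limit read from the data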;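 as to Her2 level: lower value means less Her2 protein in the cells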;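 as to viability: percent of carrier control wells set as 100% viability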); conditions: SKBR3 Her2 protein level, 18-24 h, measured here: SKBR3 viability, ATP luminescence, at 10 µM
# [2] = biological target: Receptor tyrosine-protein kinase erbB-2 (Homo sapiens) (UniProt P04626); experiment: as above; conditions: 18-24 h, at 10 µM, stronger effect = lower value
# Receptor tyrosine-protein kinase erbB-2 (Homo sapiens), sequence (P04626 whole entry, looked up): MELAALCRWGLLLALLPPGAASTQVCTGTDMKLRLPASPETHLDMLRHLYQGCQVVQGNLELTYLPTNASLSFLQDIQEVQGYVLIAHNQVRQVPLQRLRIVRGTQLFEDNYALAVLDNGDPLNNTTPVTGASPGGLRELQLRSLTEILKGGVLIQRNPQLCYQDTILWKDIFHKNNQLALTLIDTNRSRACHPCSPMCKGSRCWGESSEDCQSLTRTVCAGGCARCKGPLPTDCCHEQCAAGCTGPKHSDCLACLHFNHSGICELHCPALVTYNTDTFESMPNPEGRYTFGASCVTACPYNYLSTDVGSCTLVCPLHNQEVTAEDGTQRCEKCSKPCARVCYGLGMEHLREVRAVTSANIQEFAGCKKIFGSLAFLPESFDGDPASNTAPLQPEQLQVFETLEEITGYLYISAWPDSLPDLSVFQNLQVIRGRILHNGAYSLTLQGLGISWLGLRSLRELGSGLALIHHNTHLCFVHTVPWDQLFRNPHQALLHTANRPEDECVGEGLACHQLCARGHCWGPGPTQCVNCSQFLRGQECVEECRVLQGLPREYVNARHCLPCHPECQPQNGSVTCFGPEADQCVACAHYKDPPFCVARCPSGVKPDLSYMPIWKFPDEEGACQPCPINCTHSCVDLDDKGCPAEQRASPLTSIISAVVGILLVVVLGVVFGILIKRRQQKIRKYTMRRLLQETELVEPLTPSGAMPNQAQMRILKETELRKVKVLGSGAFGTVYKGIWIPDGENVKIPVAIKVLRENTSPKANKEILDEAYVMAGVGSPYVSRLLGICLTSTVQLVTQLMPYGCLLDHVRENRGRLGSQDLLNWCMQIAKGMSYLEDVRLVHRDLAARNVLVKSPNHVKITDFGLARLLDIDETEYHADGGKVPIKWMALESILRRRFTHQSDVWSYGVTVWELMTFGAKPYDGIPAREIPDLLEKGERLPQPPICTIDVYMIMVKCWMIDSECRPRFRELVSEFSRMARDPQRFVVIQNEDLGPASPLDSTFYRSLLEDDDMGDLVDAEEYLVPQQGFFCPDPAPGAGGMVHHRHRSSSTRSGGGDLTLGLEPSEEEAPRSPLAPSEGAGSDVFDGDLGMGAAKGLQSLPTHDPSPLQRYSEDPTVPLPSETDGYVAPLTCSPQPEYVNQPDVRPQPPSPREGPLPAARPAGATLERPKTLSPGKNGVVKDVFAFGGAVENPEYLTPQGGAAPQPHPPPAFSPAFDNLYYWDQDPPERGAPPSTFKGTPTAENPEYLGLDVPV
# [3] = reduced viability of SK-BR-3 breast cancer cells – cell-based, 24 h, human, pilot screen (AID 572;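 active = viability at or below 10% of carrier control in both of two separate runs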;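 also: compound exposure lasted between 18 and 24 h rather than exactly 24 h; 100% = carrier-treated control wells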); conditions: SK-BR-3 viability, CellTiter-Glo luminescence, at 10 µM, stronger effect = lower value
# [4] = HUVEC growth inhibition – cell-based, human, primary screen (AID 575); conditions: HUVEC proliferation, CellTiter-Glo luminescence, 72 h; at 10 µM; stronger effect = lower value;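 also: 100% = median of untreated cell wells with 0.1% DMSO on each plate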
# Summary of the method: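 Test system: HUVEC primary cells. Quantity: 1250 endothelial cells in each well. Dosing: single-point 10 µM, DMSO 0.1% final. Incubation: 72 h treatment at 37 °C. Measured by: CTG luminescence. Control set: DMSO cell controls and MePR drug controls. Plate: collagen-coated 384-well format.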
# [5] = H69AR cell proliferation blockers – human, duplicate replicates, primary screen (AID 580;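 active = viability at or under a set limit in both replicates, limit being median viability minus 3 SD, cut at about 48% in these data, passing the limit was not always enough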;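 also: 100% = mean luminescence of untreated wells and 0% = no signal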); conditions: H69AR lung tumor cells viability, ATP luminescence, 72 h; at 10 µM; stronger effect = lower value
# [6] = MRP1 drug-resistance reversers in H69AR cells – cell-based, doxorubicin co-treatment, pilot screen (AID 601;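 active = viability loss from added drug above about 55%, and viability with drug at most 40%, in both replicates, limit read from the data, passing the limit was not always enough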); conditions: CellTiter-Glo, 72 h, at 10 µM; for differential viability (reversal): stronger effect = higher value
# [7] = yeast transport mutant growth inhibition pilot in 384-well plates, post-Golgi transport modulator project (AID 636; in the data active = inhibition above about 31%); conditions: absorbance 615 nm, about 18 h, stronger effect = higher value
# [8] = growth suppression of yeast trafficking mutant, preliminary HTS, modulators of trafficking downstream of Golgi apparatus project, 1536-format plate, OD 615 nm (AID 637; in the data active = inhibition above about 30%); conditions: yeast transport mutant growth, absorbance 615 nm, 18 h; stronger effect = higher value
# [9] = H69AR cells + 2 uM doxorubicin, measured here: viability with 2 uM doxorubicin, stronger effect = lower value
# [10] = H69AR cells, compound alone cytotoxicity
SMILES,viability [1],Her2 level [2],viability [3],viability [4],viability [5],differential viability (reversal) ([6]; H69AR cells + 2 uM doxorubicin),"viability [6, 9]","viability [6, 10]",inhibition [7],inhibition [8]
COCCNC(=O)CN1CCN(C(c2ccccc2)c2ccccc2)CC1,86%,117% (inactive),86% (inactive),84.3% (inactive),93.1% (inactive),0.91% (inactive),92.2%,93.1%,-0.39% (inactive),-5.08% (inactive)
CCOc1ccccc1C(=O)NC(C)c1ccc2c(c1)OCO2 (stereo not given),104%,99% (inactive),104% (inactive),67.6% (inactive),23.5% (active),-56.4% (inactive),80%,23.5%,-6.89% (inactive),-4.26% (inactive)
Cc1cccc(-c2nc(CN3CCCC(C(=O)NC4CCCC4)C3)c(C)o2)c1 (stereo not given),86%,86.5% (inactive),86% (inactive),72.3% (inactive),84.2% (inactive),-11.2% (inactive),95.4%,84.2%,1.73% (inactive),2.9% (inactive)
C=COC(=O)CSc1snc(SCC(=O)OC)c1C#N,85.5%,92.5% (inactive),85.5% (inactive),66.2% (inactive),98.9% (inactive),3.02% (inactive),95.9%,98.9%,-5.89% (inactive),6.98% (inactive)
Cc1ccsc1C(C(=O)NC1CCCCC1)N(C(=O)Cc1cccs1)C1CC1 (stereo not given),97.5%,125% (inactive),97.5% (inactive),89.2% (inactive),86.4% (inactive),9.3% (inactive),77.1%,86.4%,-4.87% (inactive),-4% (inactive)
O=C(NCc1cccnc1)C1CCCN(S(=O)(=O)c2ccc(Cl)cc2)C1 (stereo not given),102%,96% (inactive),102% (inactive),77.1% (inactive),86.9% (inactive),1.95% (inactive),84.9%,86.9%,-2.57% (inactive),-1.75% (inactive)
Cc1cc(C)n(-c2nc(C)nc3sc4c(c23)CCC(C)C4)n1 (stereo not given),92.5%,108% (inactive),92.5% (inactive),80.8% (inactive),96.4% (inactive),-0.45% (inactive),96.8%,96.4%,-1.04% (inactive),-13.8% (inactive)
Cc1cnc(C(=O)Nc2ccc(N3CCOCC3)cc2)cn1,95%,87% (inactive),95% (inactive),116% (inactive),100% (inactive),11.7% (inactive),88.5%,100%,-1.32% (inactive),-1.45% (inactive)
CCn1c(=O)c(=O)[nH]c2cc(C(=O)N3CCN(c4ccccc4F)CC3)ccc21,110%,91.5% (inactive),110% (inactive),97.1% (inactive),98.9% (inactive),5.58% (inactive),93.3%,98.9%,0.14% (inactive),-0.16% (inactive)
CCN(CC)S(=O)(=O)N1CCC(C(=O)NC2CCCc3ccccc32)CC1 (stereo not given),78%,118% (inactive),78% (inactive),108% (inactive),90.5% (inactive),4.3% (inactive),86.2%,90.5%,5.45% (inactive),-4.26% (inactive)
COc1ccc(NS(=O)(=O)c2c(C)[nH]c(=O)[nH]c2=O)c(OC)c1,88.5%,91% (inactive),88.5% (inactive),97.9% (inactive),90.8% (inactive),1.25% (inactive),89.5%,90.8%,-0.39% (inactive),-4% (inactive)
CNC(=O)CSc1nnc(-c2ccc(S(=O)(=O)N3CCCC3)cc2)n1-c1cccc(C)c1C,79.5%,78.5% (inactive),79.5% (inactive),86.4% (inactive),88.9% (inactive),11.7% (inactive),77.2%,88.9%,-4.86% (inactive),-1.15% (inactive)
O=C(COc1nnc2ccccn12)N1CCN(S(=O)(=O)c2ccccc2)CC1,107%,86% (inactive),107% (inactive),98.8% (inactive),97.2% (inactive),13.2% (inactive),84%,97.2%,-5.13% (inactive),-5.09% (inactive)
COc1ccc(/C=N/n2c(=O)[nH]c3c([nH]c4ccc(C)cc43)c2=O)cc1CN1CCOCC1,112%,100% (inactive),112% (inactive),95.6% (inactive),84.6% (inactive),0.925% (inactive),83.7%,84.6%,-1.71% (inactive),12% (inactive)
OCc1nc(CO)n(Cc2ccccc2)n1,85.5%,84% (inactive),85.5% (inactive),88.7% (inactive),102% (inactive),-5.83% (inactive),108%,102%,-1.05% (inactive),-0.48% (inactive)
Cc1nn(-c2ccccc2)c2c1C(c1c(C)[nH]c(C#N)c1C)C(C#N)=C(N)O2 (stereo not given),88%,86.5% (inactive),88% (inactive),85.5% (inactive),92.7% (inactive),-13.2% (inactive),106%,92.7%,-4.13% (inactive),-5.25% (inactive)

SMILES,viability [1],Her2 level [2],viability [3],viability [4],viability [5],differential viability (reversal) ([6]; H69AR cells + 2 uM doxorubicin),"viability [6, 9]","viability [6, 10]",inhibition [7],inhibition [8]
COC(=O)c1ccccc1NC(=O)CC(NCc1ccccc1)C(=O)O (stereo not given),102%,111% (inactive),102% (inactive),103% (inactive),104% (inactive),0.78% (inactive),103%,104%,-2.11% (inactive),-12.3% (inactive)
CCOC(=O)c1c(NCc2ccc3c(c2)OCO3)c2ccccc2[nH]c1=O,100%,69.5% (inactive),100% (inactive),100% (inactive),87.3% (inactive),-5.86% (inactive),93.1%,87.3%,-8.78% (inactive),1.33% (inactive)
O=C(CSc1nnc(CNC(=O)c2cccs2)o1)Nc1cccc(C(F)(F)F)c1,83.5%,98.5% (inactive),83.5% (inactive),82.7% (inactive),92.8% (inactive),1.86% (inactive),90.9%,92.8%,-0.13% (inactive),-7% (inactive)
CN1C(=O)CC(C(=O)Nc2ccc(F)cc2)SC1=Nc1ccc2c(c1)OCO2 (stereo not given),88%,73% (inactive),88% (inactive),95% (inactive),82.5% (inactive),2.84% (inactive),79.6%,82.5%,-7.16% (inactive),0.83% (inactive)
NC(=O)C(Cc1ccccc1)NS(=O)(=O)c1ccc(N2CCCC2=O)cc1 (stereo not given),90.5%,92% (inactive),90.5% (inactive),108% (inactive),101% (inactive),10.9% (inactive),90%,101%,-3.87% (inactive),1.48% (inactive)
O=C(COC(=O)CSc1nnc(-c2ccc(Cl)cc2)o1)NCc1ccc2c(c1)OCO2,98%,84% (inactive),98% (inactive),90.8% (inactive),104% (inactive),3.27% (inactive),100%,104%,-4.19% (inactive),0.79% (inactive)
COC(=O)N1CC(c2ccccc2)CC1=O (stereo not given),96.5%,81.5% (inactive),96.5% (inactive),101% (inactive),100% (inactive),15.1% (inactive),85%,100%,-9.04% (inactive),-6.51% (inactive)
O=C(O)C1CC(=O)N(Cc2ccccc2)C1 (stereo not given),109%,96.5% (inactive),109% (inactive),91.2% (inactive),90.2% (inactive),0.445% (inactive),89.8%,90.2%,-5.39% (inactive),6.23% (inactive)
Cc1cccc(CCNC(=O)C2CCCN(S(=O)(=O)c3cnc[nH]3)C2)c1 (stereo not given),99.5%,106% (inactive),99.5% (inactive),103% (inactive),89.4% (inactive),3.16% (inactive),86.2%,89.4%,-4.93% (inactive),-1.97% (inactive)
Cc1c(NC(=O)C(C)OC(=O)COc2cccc3c2OC(C)(C)C3)c(=O)n(-c2ccccc2)n1C (stereo not given),112%,106% (inactive),112% (inactive),124% (inactive),92% (inactive),-1.3% (inactive),93.3%,92%,-4.47% (inactive),17.2% (inactive)
COc1ccc2c(c1)C1(C)CC(C)(C)N2C(=O)N1c1ccccc1 (stereo not given),101%,89.5% (inactive),101% (inactive),61.5% (inactive),67.3% (inactive),-16.7% (inactive),84%,67.3%,-5.07% (inactive),-5.41% (inactive)
CCOc1cccc(-c2nnc3sc(COc4ccc(OC)cc4)nn23)c1,72.5%,102% (inactive),72.5% (inactive),68.3% (inactive),85.5% (inactive),-1.33% (inactive),86.9%,85.5%,-1.95% (inactive),-6.39% (inactive)
CSc1ccccc1NC(=O)c1c(Br)cnn1C,89.5%,94.5% (inactive),89.5% (inactive),79.2% (inactive),101% (inactive),6.58% (inactive),94.2%,101%,-2.6% (inactive),-4.44% (inactive)
CC(=O)c1cc(F)c(N2CCN(C(=O)Cc3ccccc3)CC2)cc1C,96.5%,97% (inactive),96.5% (inactive),107% (inactive),93.5% (inactive),-7.49% (inactive),101%,93.5%,0% (inactive),-4.35% (inactive)
CCC(=O)Nc1ccc2nc(SCC(=O)N3CCCC3)sc2c1,97.5%,100% (inactive),97.5% (inactive),114% (inactive),94.1% (inactive),5.62% (inactive),88.5%,94.1%,2.67% (inactive),38.4% (active)
